Data: ChEMBL document CHEMBL1777716, “Identification and optimisation of novel sulfonamide, selective vasopressin V1B receptor antagonists” (Bioorg Med Chem Lett, 2011)
Converted amounts (≈) assume the structure as drawn. The source made the active and inactive calls. The calls are words filed in the database; no cut-off is given here. Non-standard residues stand in square brackets, D forms with d. Residues, ends and D or L forms follow the SMILES beside them. *: point of attachment. 2Nal = N[C@@H](Cc1ccc2ccccc2c1)C(=O)O; Mtr = COc1cc(C)c(S(=O)(=O)*)c(C)c1C; Piperidide = C1CCN(*)CC1

Legend:
[1] = biological target: T1, Vasopressin V1b receptor (Homo sapiens, UniProt P47901); experiment: Displacement of [3H]-AVP from human vasopressin V1B receptor expressed in CHO cells; assay type: cell-based
T1 sequence (P47901 whole entry): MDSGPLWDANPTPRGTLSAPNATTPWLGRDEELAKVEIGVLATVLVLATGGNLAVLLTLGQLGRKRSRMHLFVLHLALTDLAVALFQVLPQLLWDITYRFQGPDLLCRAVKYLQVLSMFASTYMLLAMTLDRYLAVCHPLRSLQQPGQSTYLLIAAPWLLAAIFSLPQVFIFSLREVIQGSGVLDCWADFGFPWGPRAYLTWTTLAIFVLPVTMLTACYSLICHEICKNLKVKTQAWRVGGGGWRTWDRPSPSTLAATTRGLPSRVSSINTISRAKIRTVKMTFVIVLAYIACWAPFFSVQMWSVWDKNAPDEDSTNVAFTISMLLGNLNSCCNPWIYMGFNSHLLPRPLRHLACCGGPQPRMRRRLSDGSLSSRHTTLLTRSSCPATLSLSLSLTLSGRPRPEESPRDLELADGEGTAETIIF
Summary of the method: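 Whole-cell binding in CHO cells expressing human receptor, [³H]AVP tracer, increasing compound concentrations; nonspecific binding with 10 µM lysine vasopressin. Affinity (Ki) from non-linear regression of specific binding versus concentration; mean of at least 2 independent experiments run in duplicate.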

[2] = biological target: T2, Oxytocin receptor (Homo sapiens, UniProt P30559); experiment: Displacement of [3H]oxytocin from human oxytocin receptor expressed in CHO cells; assay type: cell-based
T2 sequence (P30559 whole entry): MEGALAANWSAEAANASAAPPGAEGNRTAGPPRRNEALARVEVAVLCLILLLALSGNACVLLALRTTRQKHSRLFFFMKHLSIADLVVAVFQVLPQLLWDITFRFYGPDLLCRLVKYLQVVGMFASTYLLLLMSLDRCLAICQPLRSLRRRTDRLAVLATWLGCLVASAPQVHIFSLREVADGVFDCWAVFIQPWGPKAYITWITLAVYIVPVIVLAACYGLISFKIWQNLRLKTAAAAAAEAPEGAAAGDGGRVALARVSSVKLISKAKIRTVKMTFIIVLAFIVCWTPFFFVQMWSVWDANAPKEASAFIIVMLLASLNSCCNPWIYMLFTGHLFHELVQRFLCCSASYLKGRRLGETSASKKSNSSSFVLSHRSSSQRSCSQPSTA
Summary of the method: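 Intact CHO cells expressing human receptor incubated with [³H]oxytocin plus increasing compound concentrations; 10 µM oxytocin defines nonspecific binding. Ki obtained by non-linear regression of specific binding against compound concentration; values averaged from at least 2 independent duplicate experiments.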

[3] = Lipophilicity, log D of the compound at pH 7.4; assay type: physicochemical; details: buffer
[4] = biological target: Vasopressin V1a receptor (Homo sapiens, UniProt P37288); experiment: Displacement of [3H]-AVP from human vasopressin V1A receptor expressed in CHO cell membranes
Summary of the method: (§1)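 Membranes from CHO cells expressing the human receptor incubated with [³H]AVP and increasing compound concentrations. Nonspecific binding defined with 10 µM lysine vasopressin. Specific binding plotted against compound concentration; affinity derived by non-linear regression. Mean of at least 2 independent experiments in duplicate.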

[5] = Solubility of the compound at pH 7.4; assay type: physicochemical; details: buffer
Summary of the method: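 Kinetic solubility measured at pH 7.4, reported in mg/L.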

[6] = biological target: T1, Vasopressin V1b receptor; experiment: Antagonist activity at human vasopressin V1B receptor expressed in CHO cells assessed as inhibition of AVP-induced calcium mobilisation by luciferase reporter gene assay; assay type: functional, cell-based
[7] = biological target: Vasopressin V2 receptor (Homo sapiens, UniProt P30518); experiment: Displacement of [3H]-AVP from human vasopressin V2 receptor expressed in CHO cell membranes; summary of the method: as §1
[8] = biological target: 5-hydroxytryptamine receptor 6 (Homo sapiens) (UniProt P50406); experiment: Binding affinity to 5HT6 receptor
Sequence of 5-hydroxytryptamine receptor 6 (Homo sapiens) (P50406 whole entry): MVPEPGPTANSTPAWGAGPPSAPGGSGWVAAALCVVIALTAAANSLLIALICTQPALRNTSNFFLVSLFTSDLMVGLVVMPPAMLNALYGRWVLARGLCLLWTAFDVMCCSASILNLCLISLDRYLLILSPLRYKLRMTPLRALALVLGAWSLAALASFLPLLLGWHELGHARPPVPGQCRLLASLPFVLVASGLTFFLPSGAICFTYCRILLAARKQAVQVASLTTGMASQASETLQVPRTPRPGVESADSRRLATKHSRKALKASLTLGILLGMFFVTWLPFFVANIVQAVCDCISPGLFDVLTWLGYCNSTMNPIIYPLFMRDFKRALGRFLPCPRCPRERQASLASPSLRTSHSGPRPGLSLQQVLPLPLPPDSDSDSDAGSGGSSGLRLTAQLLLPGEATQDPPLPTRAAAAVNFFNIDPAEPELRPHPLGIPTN

Sequence of Vasopressin V1a receptor (P37288 whole entry): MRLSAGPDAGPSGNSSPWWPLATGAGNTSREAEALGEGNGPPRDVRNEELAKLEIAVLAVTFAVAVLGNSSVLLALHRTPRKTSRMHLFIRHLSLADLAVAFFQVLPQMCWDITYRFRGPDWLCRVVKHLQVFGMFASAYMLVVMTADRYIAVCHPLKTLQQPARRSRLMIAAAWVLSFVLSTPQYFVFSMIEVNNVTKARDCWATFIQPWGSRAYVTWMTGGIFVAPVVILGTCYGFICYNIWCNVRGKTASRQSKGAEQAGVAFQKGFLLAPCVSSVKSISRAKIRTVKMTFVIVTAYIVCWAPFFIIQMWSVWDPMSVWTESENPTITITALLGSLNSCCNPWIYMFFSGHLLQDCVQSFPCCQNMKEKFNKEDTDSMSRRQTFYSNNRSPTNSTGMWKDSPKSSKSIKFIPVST
Sequence of Vasopressin V2 receptor (P30518 whole entry): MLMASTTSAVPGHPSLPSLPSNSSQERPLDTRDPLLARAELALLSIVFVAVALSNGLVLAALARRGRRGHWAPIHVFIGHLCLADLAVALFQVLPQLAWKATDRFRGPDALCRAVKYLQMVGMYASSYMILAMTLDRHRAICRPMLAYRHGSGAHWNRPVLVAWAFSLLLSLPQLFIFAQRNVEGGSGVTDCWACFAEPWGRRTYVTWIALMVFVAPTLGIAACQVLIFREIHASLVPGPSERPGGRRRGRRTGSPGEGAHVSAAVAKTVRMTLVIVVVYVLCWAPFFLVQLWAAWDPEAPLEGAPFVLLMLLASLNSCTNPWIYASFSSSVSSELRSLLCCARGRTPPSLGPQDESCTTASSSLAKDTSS

| Ki [1] [nM] | Compound | also measured |
| --- | --- | --- |
| 1000 | COc1cc(C)c(S(=O)(=O)N[C@@H](Cc2ccccc2)C(=O)N(C)CCCN2CCN(C)CC2)c(C)c1C |  |
| > 10000 | COc1cc(C)c(S(=O)(=O)N[C@@H](Cc2ccccc2)C(=O)N[C@@H](Cc2ccc3ccccc3c2)C(=O)N2CCCCC2)c(C)c1C (Mtr-Phe-[2Nal]-Piperidide) |  |
| 790 | COc1ccc(S(=O)(=O)n2c(C)c(C(=O)N3CCCNCC3)c3cc(C)ccc32)c(C)c1C |  |
| > 10000 | COc1cc(C)c(S(=O)(=O)N[C@@H](Cc2ccccc2)C(=O)N[C@H](Cc2ccccc2)C(=O)N2CCCCC2)c(C)c1C |  |
| 430 | COc1ccc(S(=O)(=O)n2c(C)c(CC(=O)NCCCN3CCN(C)CC3)c3cc(F)ccc32)c(C)c1C |  |
| 560 | COc1ccc(S(=O)(=O)n2c(C)c(C(=O)NCCCN3CCN(C)CC3)c3ccccc32)c(C)c1C |  |
| > 10000 | COc1cc(C)c(S(=O)(=O)N[C@@H](Cc2ccccc2)C(=O)NCC(=O)N2CCCCC2)c(C)c1C (Mtr-Phe-Gly-Piperidide) |  |
| 63 | COc1cc(C)c(S(=O)(=O)N[C@@H](Cc2ccccc2)C(=O)NC(Cc2ccc3c(N)nccc3c2)C(=O)N2CCCCC2)c(C)c1C (some centres undefined) |  |
| 310 | COc1ccc(S(=O)(=O)n2c(C)c(C(=O)N3CCCNCC3)c3cc(F)ccc32)c(C)c1C |  |
| 3200 | COc1cc(C)c(S(=O)(=O)N[C@@H](Cc2ccccc2)C(=O)N2CCCN(C)CC2)c(C)c1C |  |
| 500 | COc1ccc(S(=O)(=O)n2c(C)c(C(=O)N3CCCN(C)CC3)c3ccccc32)c(C)c1C |  |
| 190 | COc1ccc2c(c1)c(C(=O)N1CCCNCC1)c(C)n2S(=O)(=O)c1ccc(OC)c(C)c1C | Ki [2]: > 10000 nM; logD [3]: 2; Ki [4]: > 10000 nM; solubility [5]: 72 µg/mL (≈ 148 µM); IC50 [6]: 371 nM; Ki [7]: > 10000 nM |
| 630 | COc1cc(C)c(S(=O)(=O)N[C@@H](Cc2ccccc2)C(=O)N[C@@H](Cc2ccccc2)C(=O)N2CCCCC2)c(C)c1C |  |
| 250 | COc1cc(C)c(S(=O)(=O)N[C@@H](Cc2ccccc2)C(=O)NCCCN2CCN(C)CC2)c(C)c1C |  |
| 2000 | COc1cc(C)c(S(=O)(=O)N[C@@H](Cc2ccccc2)C(=O)NCCCN(C)C)c(C)c1C |  |
| 180 | COc1ccc2c(c1)c(CC(=O)N1CCCNCC1)c(C)n2S(=O)(=O)c1ccc(OC)c(C)c1C | Ki [2]: 320 nM |
| 10000 | COc1cc(C)c(S(=O)(=O)N[C@@H](Cc2ccccc2)C(=O)NCCCN2CCOCC2)c(C)c1C |  |
| 2500 | COc1cc(C)c(S(=O)(=O)N[C@@H](Cc2ccccc2)C(=O)NCCCN2CCC(C)CC2)c(C)c1C |  |
| 260 | COc1ccc(S(=O)(=O)n2c(C)c(CC(=O)N(C)CCc3ccccn3)c3cc(F)ccc32)c(C)c1C |  |
| 1200 | COc1ccc(S(=O)(=O)N2CC(C(=O)NCCCN3CCN(C)CC3)c3ccccc32)c(C)c1C (centres undefined) | Activity [8]: Active |
| 500 | COc1cc(C)c(S(=O)(=O)N[C@@H](Cc2ccccc2)C(=O)NCCN2CCN(C)CC2)c(C)c1C |  |
